{
  "source": "ChEMBL document CHEMBL4818983",
  "about": "“Structure-activity relationship and hypoglycemic activity of tricyclic matrines with advantage of treating diabetic nephropathy” (Eur J Med Chem, 2020)",
  "key": {"HepG2 [1]": {"system": "HepG2", "assay": "Induction of glycolysis in human HepG2 cells assessed as increase in lactate release at 10 to 40 uM measured after 24 hrs", "settings": "dose 10-40 µM"}, "HepG2 [2]": {"system": "HepG2", "assay": "Increase in glucose consumption in human HepG2 cells at 10 to 40 uM measured after 24 hrs", "type": "functional, cell-based", "settings": "dose 10-40 µM", "outline": "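HepG2 cells treated 24 h at the indicated concentrations; RGZ as reference. Supernatants used for glucose consumption and lactate release; lysed cells used for ATP, normalized to protein content. Mean ± SD of 3 or 4 separate experiments; compared with DMSO.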"}, "Mus musculus [3]": {"system": "Mus musculus", "assay": "Antidiabetic activity in KK-Ay mouse assessed as effect on cholesterol level at 50 mg/kg, […] by ELISA (reference value: 7.38 +/- 1.03 mM)", "type": "functional"}, "[4]": {"assay": "Effect on high fat diet-fed KK-Ay mouse model of obesity and diabetes assessed as food intake at 100 mg/kg, po (reference value: 5.67 +/- 0.55 g/day)", "type": "ADME, organism-based", "settings": "in vivo", "outline": "(§1)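 KK-Ay mice on lipogenic diet, with C57BL/6J mice as normal controls, dosed orally at 50 or 100 mg/kg (test) or 5 mg/kg (RGZ). Food intake (g/day), water intake (mL/day) and body weight recorded before and after treatment; body weight gain calculated. Mean±SD, 8-9 mice per group.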"}, "Mus musculus [5]": {"system": "Mus musculus", "assay": "Antidiabetic activity in KK-Ay mouse assessed as effect on serum Creatinine level at 100 mg/kg, po for 24 hrs by ELISA (reference value: 124 +/- 35.1 uM)", "type": "functional"}, "Mus musculus [6]": {"system": "Mus musculus", "assay": "Antidiabetic activity in KK-Ay mouse assessed as effect on AGE level at 100 mg/kg, […] by ELISA (Rvb 2.85 +/- 0.92 ug/ml)", "type": "functional"}, "Mus musculus [7]": {"system": "Mus musculus", "assay": "Antidiabetic activity in KK-Ay mouse assessed as effect on glycosylated haemoglobin level at 50 mg/kg, po for 50 days by glucose oxidase method (reference value: 8.74 +/- 1.08%)", "type": "functional", "settings": "time 50 day", "outline": "(§2)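 Lipogenic-diet KK-Ay mice given 50 or 100 mg/kg compound or 5 mg/kg rosiglitazone orally for 50 days, C57BL/6J as normal controls. Fasting blood glucose, glycosylated haemoglobin, AGE, insulin, HOMA-IR, cholesterol, LDL-c, TG, serum creatinine and BUN determined. Mean ± SD, 8-9 mice per group.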"}, "Mus musculus [8]": {"system": "Mus musculus", "assay": "Anti-diabetic activity in overnight fasted diabetic KK-Ay mouse assessed as increase in insulin responsiveness by measuring blood glucose at 50 to 100 mg/kg, po measured after 35 days by insulin tolerance test", "type": "functional, organism-based", "settings": "dose 50-100 mg/kg, time 35.0 day", "outline": "(§3)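 KK-Ay mice orally treated with 50 or 100 mg/kg compound or 5 mg/kg rosiglitazone, C57BL/6J as normal controls. After 35 days of treatment, oral glucose tolerance test and insulin tolerance test run. Blood glucose plotted against time, AUC calculated. Mean ± SD, 8-9 mice per group.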"}, "Mus musculus [9]": {"system": "Mus musculus", "assay": "Antidiabetic activity in KK-Ay mouse assessed as effect on cholesterol level at 100 mg/kg, po for 24 hrs by ELISA (reference value: 7.38 +/- 1.03 mM)", "type": "functional"}, "Mus musculus [10]": {"system": "Mus musculus", "assay": "Antidiabetic activity in KK-Ay mouse assessed as effect on insulin level at 100 mg/kg, […] by ELISA (reference value: 226 +/- 15.5 mU/l)", "type": "functional"}, "Mus musculus [11]": {"system": "Mus musculus", "assay": "Antidiabetic activity in KK-Ay mouse assessed as effect on BUN level at 100 mg/kg, po for 24 hrs by ELISA (reference value: 12.8 +/- 2.97 mM)", "type": "functional"}, "HepG2 [12]": {"system": "HepG2", "assay": "Cytotoxicity against human HepG2 cells upto 160 uM after 24 hrs by MTT assay", "type": "cell-based", "settings": "hepg2, 24 h", "outline": "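HepG2 cells exposed to compound; cell growth measured; CC50 derived from the concentration–growth relationship.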"}, "Mus musculus [13]": {"system": "Mus musculus", "assay": "Anti-diabetic activity in overnight fasted diabetic KK-Ay mouse assessed as reduction in blood glucose AUC at 50 to 100 mg/kg, po measured after 35 days by oral glucose tolerance test", "type": "functional, organism-based", "settings": "dose 50-100 mg/kg, time 35.0 day", "outline": "as §3"}, "Mus musculus [14]": {"system": "Mus musculus", "assay": "Anti-diabetic activity in high fat diet-fed KK-Ay mouse model of obesity and diabetes assessed as reduction in microalbumin level in urine at 50 to 100 mg/kg, po measured after 24 hrs", "type": "functional, organism-based", "settings": "dose 50-100 mg/kg", "outline": "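Before study end, 24-h urine collected from C57BL/6J controls and KK-Ay mice (untreated, oral 50 or 100 mg/kg compound, or 5 mg/kg rosiglitazone). Volume, glucose, total protein and microalbumin measured by kits. Mean ± SD, 8-9 mice per group, vs C57BL/6J or untreated KK-Ay.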"}, "Mus musculus [15]": {"system": "Mus musculus", "assay": "Anti-diabetic activity in high fat diet-fed KK-Ay mouse model of obesity and diabetes assessed as improved pathological changes in kidney at 50 to 100 mg/kg, po by hematoxylin and eosin staining based histopathological analysis", "type": "functional, organism-based", "settings": "dose 50-100 mg/kg", "outline": "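Mice sacrificed at study end, with KK-Ay given 50 or 100 mg/kg compound or 5 mg/kg rosiglitazone orally and C57BL/6J as normal controls. Kidney and pancreas sections H&E stained, imaged at 200×, pathological changes scored. Mean ± SD of 8-9 mice per group.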"}, "Mus musculus [16]": {"system": "Mus musculus", "assay": "Antidiabetic activity in KK-Ay mouse assessed as reduction in fasting blood glucose level at 50 mg/kg, po for 50 days by glucose oxidase method (reference value: 13.2 +/- 2.51 mM)", "type": "functional", "settings": "time 50 day", "outline": "as §2"}, "[17]": {"assay": "Effect on high fat diet-fed po dosed C57BL/6J mouse model of obesity and diabetes assessed as total body weight gain", "type": "organism-based", "settings": "in vivo"}, "[18]": {"assay": "Effect on high fat diet-fed KK-Ay mouse model of obesity and diabetes assessed as food intake at 50 mg/kg, po (reference value: 5.67 +/- 0.55 g/day)", "type": "ADME, organism-based", "settings": "in vivo", "outline": "as §1"}, "Mus musculus [19]": {"system": "Mus musculus", "assay": "Anti-diabetic activity in overnight fasted diabetic KK-Ay mouse assessed as reduction in blood glucose AUC at 5 mg/kg, po […] measured after 35 days by oral glucose tolerance test", "type": "functional, organism-based", "outline": "as §3"}, "[20]": {"assay": "Effect on high fat diet-fed KK-Ay mouse model of obesity and diabetes assessed as total body weight gain at 100 mg/kg, po (reference value: 43.5 +/- 5.24 g)", "type": "ADME, organism-based", "settings": "in vivo", "outline": "as §1"}, "Mus musculus [21]": {"system": "Mus musculus", "assay": "Antidiabetic activity in KK-Ay mouse assessed as effect on glycosylated haemoglobin level at 100 mg/kg, po for 50 days by glucose oxidase method (reference value: 8.74 +/- 1.08%)", "type": "functional", "settings": "time 50 day", "outline": "as §2"}, "Mus musculus [22]": {"system": "Mus musculus", "assay": "Anti-diabetic activity in high fat diet-fed KK-Ay mouse model of obesity and diabetes assessed as reduction in urine glucose level at 50 to 100 mg/kg, po measured after 24 hrs", "settings": "dose 50-100 mg/kg"}, "[23]": {"assay": "Effect on high fat diet-fed KK-Ay mouse model of obesity and diabetes assessed as water intake at 100 mg/kg, po (reference value: 21.2 +/- 4.17 ml/day)", "type": "ADME, organism-based", "settings": "in vivo", "outline": "as §1"}, "Mus musculus [24]": {"system": "Mus musculus", "assay": "Antidiabetic activity in KK-Ay mouse assessed as effect on LDL level at 50 mg/kg, po for 24 hrs by ELISA (reference value: 1.11 +/- 0.24 mM)", "type": "functional"}, "Mus musculus [25]": {"system": "Mus musculus", "assay": "Antidiabetic activity in KK-Ay mouse assessed as effect on LDL level at 100 mg/kg, po […] by ELISA (reference value: 1.11 +/- 0.24 mM)", "type": "functional"}},
  "note": "Active and inactive are the calls of the source. No cut-off for these calls is given here.",
  "data": [
    {"compound": "CCCC[C@@H]1[C@H]2CCCN3CCC[C@@H](CN1S(=O)(=O)c1ccc(C(F)(F)F)cc1)[C@@H]23", "values": [
      {"measurement": "Activity", "setting": "HepG2 [1]", "result": "Dose-Dependent Effect"},
      {"measurement": "Activity", "setting": "HepG2 [2]", "result": "Dose-Dependent Effect"},
      {"measurement": "Activity", "setting": "Mus musculus [3]", "result": 7.05, "unit": "mM"},
      {"measurement": "Activity", "setting": "[4]", "result": 5.28, "unit": "g/day"},
      {"measurement": "Activity", "setting": "Mus musculus [5]", "result": 70.4, "unit": "µM"},
      {"measurement": "Activity", "setting": "Mus musculus [6]", "result": 1.13, "unit": "µg/mL"},
      {"measurement": "Activity", "setting": "Mus musculus [7]", "result": 7.07, "unit": "%"},
      {"measurement": "Activity", "setting": "Mus musculus [8]", "result": "Active"},
      {"measurement": "Activity", "setting": "Mus musculus [9]", "result": 5.55, "unit": "mM"},
      {"measurement": "Activity", "setting": "Mus musculus [10]", "result": 128, "unit": "mU/L"},
      {"measurement": "Activity", "setting": "Mus musculus [11]", "result": 12.4, "unit": "mM"},
      {"measurement": "Activity", "setting": "HepG2 [12]", "result": "Non-Toxic"},
      {"measurement": "Activity", "setting": "Mus musculus [13]", "result": "Active"},
      {"measurement": "Activity", "setting": "Mus musculus [14]", "result": "Active"},
      {"measurement": "Activity", "setting": "Mus musculus [15]", "result": "Active"},
      {"measurement": "Activity", "setting": "Mus musculus [16]", "result": 9.44, "unit": "mM"},
      {"measurement": "Activity", "setting": "[17]", "result": 3.42, "unit": "g"},
      {"measurement": "Activity", "setting": "[18]", "result": 5.2, "unit": "g/day"},
      {"measurement": "Activity", "setting": "Mus musculus [19]", "result": "Active"},
      {"measurement": "Activity", "setting": "[20]", "result": 2.53, "unit": "g"},
      {"measurement": "Activity", "setting": "Mus musculus [21]", "result": 6.75, "unit": "%"},
      {"measurement": "Activity", "setting": "Mus musculus [22]", "result": "Active"},
      {"measurement": "Activity", "setting": "[23]", "result": 11.9, "unit": "mL/day"},
      {"measurement": "Activity", "setting": "Mus musculus [24]", "result": 1.06, "unit": "mM"},
      {"measurement": "Activity", "setting": "Mus musculus [25]", "result": 0.82, "unit": "mM"}
    ]}
  ]
}
